Data as given in article PMC8853710 (Journal of Enzyme Inhibition and Medicinal Chemistry, 2019).
≈ marks a conversion by molar mass, not a printed value. Like-named read-outs stand apart in the source and are kept apart here.

Key:
Hsp90α = Hsp90α (Homo sapiens, UniProt P07900); test: Kinase inhibition assay, Hsp90α; format: biochemical
PI3Kα = PI3Kα (Homo sapiens, UniProt P42336); test: Kinase inhibition assay, PI3Kα; format: biochemical
B16 melanoma cell line = test: Cell proliferation; format: cell-based; conditions: for B16 GI ratio: B16 cells, test concentration not given; for IC50: Mus musculus, read-out: IC50, B16 melanoma cell line
EGFR = EGFR (Homo sapiens, UniProt P00533); test: Kinase inhibition assay, EGFR; format: biochemical
VEGFR2 = VEGFR2 (Homo sapiens, UniProt P35968); test: Kinase inhibition assay, VEGFR2; format: biochemical
[1] = test system: several cancer cells (B16, HepG2, A549, SW620, MCF-7, Hela); test: Cytotoxic activity in several cancer cells; format: cell-based; conditions: Figure 5(A)
Method in brief: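 Cells were kept in DMEM with 10% FBS at 37 °C and 5% CO2 and used in exponential growth. They were seeded at 3–6 × 10^3 cells/well for 24 h, then given DMSO or various compound concentrations for 24 or 48 h. MTT (0.5 mg/mL in medium) was added for 3 h at 37 °C and dissolved in DMSO; absorbance was read at 570 nm. Three experiments, each in triplicate.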

B16 cells [2] = test: Colony formation assay; format: cell-based; conditions: 8m-incubated B16 cells vs control group
B16 cells [3] = test: Flow cytometry with annexinV/PI dual staining; format: cell-based; conditions: 24 h incubation
B16 cells [4] = test: Cell cycle analysis by PI staining flow cytometry; format: cell-based; conditions: 24 h treatment
B16 cells [5] = test: Transwell Matrigel invasion assay; format: cell-based; conditions: dose-dependent
Method in brief: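 Transwell chambers with 8-μm pores and Matrigel-precoated top chambers were used. B16 cells (1 × 105) in serum-free medium went into the top chamber, with DMEM in the bottom chamber. Invaded cells were stained with crystal violet and counted under a microscope in triplicate.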

B16 cells [6] = test: Wound-healing cell migration assay; format: cell-based; conditions: 24 h of exposure, dose-dependent
Method in brief: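 B16 cells were seeded at 1 × 10^5 per well in 6-well plates in DMEM and grown overnight. Three scratches per well were made with a 200 µl pipette tip. After a PBS wash, serum-free DMEM containing various compound concentrations or DMSO was added. Migration was assessed by light microscopy between 0 h and 24 h.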

B16 cells [7] = test: Western blotting of B16 melanoma cell extracts; format: cell-based
Method in brief: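 Total protein was extracted from treated B16 cells, separated by SDS-PAGE (7.5–15% gels, chosen by protein size) and transferred to PVDF. Membranes were blocked with 5% BSA, incubated with primary antibodies on ice overnight, then with HRP-conjugated secondary antibodies for 1 h at room temperature. Bands were detected by ECL. Migration- and invasion-related proteins were assessed at 20 and 40 μg/mL.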

B16 melanoma xenograft = test: B16 subcutaneous tumor xenograft model; format: in vivo, C57BL/6J mice; conditions: for tumor growth inhibition ratio: B16 subcutaneous xenograft, C57BL/6J mice, once a day
Method in brief: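 Female C57BL/6J mice, 8–12 weeks old, received B16 cells subcutaneously in the dorsal flank (5 × 105 in 100 μL PBS). Groups of 8 were dosed once a day with test compound or NS control. Tumours were measured every two days and volume was taken as a×b2×0.5. Excised tumours were formalin-fixed, paraffin-embedded, sectioned, and stained for TUNEL, EGFR, Akt, pAkt473 and Ki67.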

EGFR, sequence (P00533 25-1210): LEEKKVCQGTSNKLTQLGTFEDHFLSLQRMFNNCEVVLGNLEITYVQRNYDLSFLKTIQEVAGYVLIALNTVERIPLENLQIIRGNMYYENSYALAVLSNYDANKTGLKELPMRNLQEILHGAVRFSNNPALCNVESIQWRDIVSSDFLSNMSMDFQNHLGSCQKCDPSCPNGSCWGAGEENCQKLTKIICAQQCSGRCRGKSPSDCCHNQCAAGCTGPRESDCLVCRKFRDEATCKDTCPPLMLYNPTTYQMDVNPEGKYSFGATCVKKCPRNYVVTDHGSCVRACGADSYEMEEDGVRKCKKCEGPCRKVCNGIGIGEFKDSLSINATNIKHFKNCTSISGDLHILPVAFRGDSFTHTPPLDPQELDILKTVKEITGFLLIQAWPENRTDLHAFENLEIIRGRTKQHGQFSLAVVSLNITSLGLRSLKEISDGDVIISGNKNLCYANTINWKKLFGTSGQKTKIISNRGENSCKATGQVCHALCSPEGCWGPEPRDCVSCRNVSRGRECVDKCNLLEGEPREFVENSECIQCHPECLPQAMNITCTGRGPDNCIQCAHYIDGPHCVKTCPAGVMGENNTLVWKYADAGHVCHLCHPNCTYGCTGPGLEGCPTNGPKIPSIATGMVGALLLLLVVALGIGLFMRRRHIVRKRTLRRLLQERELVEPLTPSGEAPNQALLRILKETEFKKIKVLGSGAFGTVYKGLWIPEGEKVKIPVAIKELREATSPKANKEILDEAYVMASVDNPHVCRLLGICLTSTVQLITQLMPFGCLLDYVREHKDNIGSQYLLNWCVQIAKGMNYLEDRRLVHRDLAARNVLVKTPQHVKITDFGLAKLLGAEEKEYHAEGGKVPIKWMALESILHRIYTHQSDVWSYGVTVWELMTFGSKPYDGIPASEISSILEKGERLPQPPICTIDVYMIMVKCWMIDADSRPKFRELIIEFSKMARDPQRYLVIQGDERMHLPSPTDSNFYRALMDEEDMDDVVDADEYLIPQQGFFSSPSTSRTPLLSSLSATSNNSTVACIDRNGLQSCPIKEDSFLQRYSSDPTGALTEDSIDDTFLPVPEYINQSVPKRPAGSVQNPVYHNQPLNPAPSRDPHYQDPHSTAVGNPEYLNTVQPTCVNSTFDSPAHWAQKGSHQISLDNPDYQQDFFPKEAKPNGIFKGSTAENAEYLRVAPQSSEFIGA
PI3Kα, sequence (P42336 whole entry): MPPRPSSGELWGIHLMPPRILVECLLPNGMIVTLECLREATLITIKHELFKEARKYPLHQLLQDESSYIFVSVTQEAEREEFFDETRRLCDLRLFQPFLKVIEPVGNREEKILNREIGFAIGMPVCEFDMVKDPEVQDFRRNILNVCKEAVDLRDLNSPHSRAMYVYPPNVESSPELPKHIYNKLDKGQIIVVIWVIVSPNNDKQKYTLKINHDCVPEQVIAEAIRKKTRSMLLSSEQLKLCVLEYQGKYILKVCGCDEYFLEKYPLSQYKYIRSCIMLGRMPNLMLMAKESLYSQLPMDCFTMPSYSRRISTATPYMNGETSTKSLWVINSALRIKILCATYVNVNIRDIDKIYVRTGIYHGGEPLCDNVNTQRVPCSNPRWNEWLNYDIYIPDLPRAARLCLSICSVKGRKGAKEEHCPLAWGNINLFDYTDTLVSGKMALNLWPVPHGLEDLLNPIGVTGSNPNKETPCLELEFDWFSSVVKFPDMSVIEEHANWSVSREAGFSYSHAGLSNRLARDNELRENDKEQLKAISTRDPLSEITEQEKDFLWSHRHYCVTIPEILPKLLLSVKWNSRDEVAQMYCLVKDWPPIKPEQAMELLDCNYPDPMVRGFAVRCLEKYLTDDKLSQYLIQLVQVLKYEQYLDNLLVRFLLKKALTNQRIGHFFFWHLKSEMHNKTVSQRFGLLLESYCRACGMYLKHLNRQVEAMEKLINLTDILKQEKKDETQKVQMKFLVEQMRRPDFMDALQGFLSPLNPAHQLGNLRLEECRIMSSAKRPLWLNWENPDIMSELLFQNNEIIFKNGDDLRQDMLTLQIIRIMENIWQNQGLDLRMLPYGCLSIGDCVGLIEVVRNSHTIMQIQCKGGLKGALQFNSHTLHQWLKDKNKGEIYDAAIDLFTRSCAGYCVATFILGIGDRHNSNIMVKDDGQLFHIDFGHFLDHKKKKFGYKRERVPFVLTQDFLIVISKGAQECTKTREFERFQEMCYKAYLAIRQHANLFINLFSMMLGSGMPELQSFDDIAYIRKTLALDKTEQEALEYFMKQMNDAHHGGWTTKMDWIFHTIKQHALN
PI3Kα, sequence (P27986 whole entry partner): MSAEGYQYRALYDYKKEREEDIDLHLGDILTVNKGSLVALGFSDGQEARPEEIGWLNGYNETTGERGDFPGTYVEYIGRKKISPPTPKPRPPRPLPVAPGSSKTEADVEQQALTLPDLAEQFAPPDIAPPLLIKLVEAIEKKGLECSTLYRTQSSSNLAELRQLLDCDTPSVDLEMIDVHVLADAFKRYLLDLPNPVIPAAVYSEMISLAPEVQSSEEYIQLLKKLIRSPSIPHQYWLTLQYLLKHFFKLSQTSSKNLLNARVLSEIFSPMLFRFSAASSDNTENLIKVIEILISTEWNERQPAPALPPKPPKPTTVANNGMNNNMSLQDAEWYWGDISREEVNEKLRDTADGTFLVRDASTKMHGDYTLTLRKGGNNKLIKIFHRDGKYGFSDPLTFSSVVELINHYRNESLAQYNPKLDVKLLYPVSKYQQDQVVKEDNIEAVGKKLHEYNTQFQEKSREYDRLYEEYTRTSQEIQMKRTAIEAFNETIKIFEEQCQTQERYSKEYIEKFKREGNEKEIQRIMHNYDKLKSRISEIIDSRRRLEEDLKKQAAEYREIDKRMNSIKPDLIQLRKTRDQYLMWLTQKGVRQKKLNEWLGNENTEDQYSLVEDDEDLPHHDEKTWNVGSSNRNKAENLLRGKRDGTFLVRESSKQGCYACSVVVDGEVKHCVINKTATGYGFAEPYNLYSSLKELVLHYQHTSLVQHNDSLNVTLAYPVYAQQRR
VEGFR2, sequence (P35968 20-1356): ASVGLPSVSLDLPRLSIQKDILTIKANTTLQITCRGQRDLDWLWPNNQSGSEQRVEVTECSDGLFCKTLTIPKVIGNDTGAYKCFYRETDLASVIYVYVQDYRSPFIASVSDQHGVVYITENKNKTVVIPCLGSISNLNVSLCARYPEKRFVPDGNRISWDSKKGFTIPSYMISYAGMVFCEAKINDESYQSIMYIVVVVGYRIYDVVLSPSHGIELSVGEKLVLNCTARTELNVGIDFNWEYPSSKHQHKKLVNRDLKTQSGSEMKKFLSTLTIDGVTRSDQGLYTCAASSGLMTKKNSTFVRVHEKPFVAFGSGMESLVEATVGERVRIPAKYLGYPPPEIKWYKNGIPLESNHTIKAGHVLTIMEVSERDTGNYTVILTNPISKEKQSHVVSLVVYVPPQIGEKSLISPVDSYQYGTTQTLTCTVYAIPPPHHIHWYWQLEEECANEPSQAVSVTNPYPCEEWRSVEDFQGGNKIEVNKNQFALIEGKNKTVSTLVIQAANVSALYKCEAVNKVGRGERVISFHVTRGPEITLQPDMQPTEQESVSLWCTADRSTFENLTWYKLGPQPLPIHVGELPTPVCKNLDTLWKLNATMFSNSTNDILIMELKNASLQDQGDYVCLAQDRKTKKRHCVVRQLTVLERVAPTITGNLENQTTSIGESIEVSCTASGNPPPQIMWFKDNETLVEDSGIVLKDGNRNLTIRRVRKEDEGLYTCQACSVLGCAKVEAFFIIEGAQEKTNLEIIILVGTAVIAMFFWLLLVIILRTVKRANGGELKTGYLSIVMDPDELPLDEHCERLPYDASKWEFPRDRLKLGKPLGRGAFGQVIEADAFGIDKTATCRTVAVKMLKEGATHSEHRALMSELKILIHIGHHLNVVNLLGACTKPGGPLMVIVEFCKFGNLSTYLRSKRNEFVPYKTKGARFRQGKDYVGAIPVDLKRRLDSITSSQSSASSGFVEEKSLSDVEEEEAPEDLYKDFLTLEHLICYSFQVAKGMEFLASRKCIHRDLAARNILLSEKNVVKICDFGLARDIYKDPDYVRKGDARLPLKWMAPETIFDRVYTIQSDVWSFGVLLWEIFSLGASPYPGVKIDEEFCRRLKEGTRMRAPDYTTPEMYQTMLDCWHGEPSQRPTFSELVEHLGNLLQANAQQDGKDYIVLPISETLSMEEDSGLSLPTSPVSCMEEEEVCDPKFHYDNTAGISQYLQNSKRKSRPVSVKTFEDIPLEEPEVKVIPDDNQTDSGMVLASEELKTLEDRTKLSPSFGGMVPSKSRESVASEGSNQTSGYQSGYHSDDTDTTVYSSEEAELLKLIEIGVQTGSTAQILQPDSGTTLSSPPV

| Compound | IC50 (Hsp90α) [nM] | IC50 (EGFR) [nM] | IC50 (VEGFR2) [µM] | B16 GI ratio (B16 melanoma cell line) [%] | further results |
| --- | --- | --- | --- | --- | --- |
| CC(C)c1cc(C(=O)N2CCc3c(sc4ncnc(N(C)C)c34)C2)c(O)cc1O [Compound 8n, (2,4-dihydroxy-5-isopropylphenyl)(4-(dimethylamino)-5,8-dihydropyrido[4',3':4,5]thieno[2,3-d]pyrimidin-7(6H)-yl)methanone] | 79.5 | – | – | 46.7 | IC50 (PI3Kα): 568 nM |
| CC(C)c1cc(C(=O)N2CCc3c(sc4ncnc(N5CCCC5)c34)C2)c(O)cc1O [Compound 8l, (2,4-dihydroxy-5-isopropylphenyl)(4-(pyrrolidin-1-yl)-5,8-dihydropyrido[4',3':4,5]thieno[2,3-d]pyrimidin-7(6H)-yl)methanone] | 65 | – | – | 60.4 | IC50 (PI3Kα): 169 nM |
| CC(C)c1cc(C(=O)N2CCc3c(sc4ncnc(N5CCOCC5)c34)C2)c(O)cc1O [Compound 8m, (2,4-dihydroxy-5-isopropylphenyl)(4-morpholino-5,8-dihydropyrido[4',3':4,5]thieno[2,3-d]pyrimidin-7(6H)-yl)methanone] | – | – | – | – | IC50 (PI3Kα): 48.4 nM; IC50 (B16 melanoma cell line; B16, 24 h): ~0.56 µg/mL (≈ 1.23 µM); IC50 (B16 melanoma cell line; B16, 48 h): ~0.47 µg/mL (≈ 1.03 µM); cytotoxic activity in several cancer cells [1]: most potent in melanoma cells; clone formation, size and number of the colonies (B16 cells [2]): dose-dependent decline; apoptotic positive cells (B16 cells [3]): significant increase; cell counts in G1 phase (B16 cells [4]): corresponding descent; cell counts in G2 phase (B16 cells [4]): significantly increased; cell invasion (Matrigel Transwell) (B16 cells [5]): remarkable decrease; wound areas (cell migration) (B16 cells [6]): minimal changes; cleavage of apoptosis related proteins (western blot) (B16 cells [7]; B16 cells): cleavage of Caspase-3, Caspase-8, Caspase-9 and PARP; expression levels of Hsp90 client proteins cdc37, CDK4, EGFR, bRaf and cRaf (western blot) (B16 cells [7]; B16 cells): remarkably suppressed; expression levels of Hsp90α and Hsp70 (western blot) (B16 cells [7]; B16 cells): declined; p-Akt (Ser473), p-Akt (Thr308) and total Akt expression (western blot) (B16 cells [7]; B16 cells): downregulated; E-cadherin expression (western blot) (B16 cells [7]; B16 cells, 20, 40 μg/mL): up-regulated; expression of MMPs, vimentin, N-cadherin, β-catenin, ZEB1 (western blot) (B16 cells [7]; B16 cells, 20, 40 μg/mL): remarkably down-regulated; autophosphorylation of PI3Kα (western blot) (B16 cells [7]; B16 cells, total PI3Kα not influenced): inhibited; apoptotic positive cells in tumor tissue (TUNEL) (B16 melanoma xenograft; B16 xenograft tumor sections, among all therapeutic groups): highest number of apoptotic positive cells; Ki-67 positive cells in tumor tissue (B16 melanoma xenograft; B16 xenograft tumor sections, p < .01): most significant suppression |
| CC(C)c1cc(-c2n[nH]c(=O)n2-c2ccc3c(ccn3C)c2)c(O)cc1O [Ganetespib, reference compound] | – | – | – | – | tumor growth inhibition ratio (B16 melanoma xenograft): 57% |
| CC(C)c1cccc(Nc2ncnc3sc4c(c23)CCN(C(=O)c2cc(C(C)C)c(O)cc2O)C4)c1 [Compound 8h, (2,4-dihydroxy-5-isopropylphenyl)(4-((3-isopropylphenyl)amino)-5,8-dihydropyrido[4',3':4,5]thieno[2,3-d]pyrimidin-7(6H)-yl)methanone] | 468 | 380 | > 10 | 39.1 | – |
| COc1cccc(Nc2ncnc3sc4c(c23)CCN(C(=O)c2cc(C(C)C)c(O)cc2O)C4)c1 [Compound 8g, (2,4-dihydroxy-5-isopropylphenyl)(4-((3-methoxyphenyl)amino)-5,8-dihydropyrido[4',3':4,5]thieno[2,3-d]pyrimidin-7(6H)-yl)methanone] | 210 | 71 | > 10 | 37.5 | – |
| Oc1cccc(-c2nc(N3CCOCC3)c3oc4ncccc4c3n2)c1 [PI-103, reference compound] | – | – | – | – | tumor growth inhibition ratio (B16 melanoma xenograft): 29% |
| Cc1ccc(Nc2ncnc3sc4c(c23)CCN(C(=O)c2cc(C(C)C)c(O)cc2O)C4)c(C)c1 [Compound 8i, (2,4-dihydroxy-5-isopropylphenyl)(4-((2,4-dimethylphenyl)amino)-5,8-dihydropyrido[4',3':4,5]thieno[2,3-d]pyrimidin-7(6H)-yl)methanone] | 1640 | 578 | 0.169 | 24.8 | – |
| CC(C)c1cc(C(=O)N2CCc3c(sc4ncnc(N5CCCCC5)c34)C2)c(O)cc1O [Compound 8k, (2,4-dihydroxy-5-isopropylphenyl)(4-(piperidin-1-yl)-5,8-dihydropyrido[4',3':4,5]thieno[2,3-d]pyrimidin-7(6H)-yl)methanone] | 51.9 | – | – | 65.2 | IC50 (PI3Kα): 133 nM |

Now from value to compound, other results behind:

| IC50 (Hsp90α) [nM] | IC50 (EGFR) [nM] | IC50 (VEGFR2) [µM] | Compound | B16 GI ratio (B16 melanoma cell line) [%] | further results |
| --- | --- | --- | --- | --- | --- |
| 290 | 49.9 | > 10 | CC(C)c1cc(C(=O)N2CCc3c(sc4ncnc(Nc5ccc(Br)cc5)c34)C2)c(O)cc1O [Compound 8b, (4-((4-bromophenyl)amino)-5,8-dihydropyrido[4',3':4,5]thieno[2,3-d]pyrimidin-7(6H)-yl)(2,4-dihydroxy-5-isopropylphenyl)methanone] | 33.6 | – |
| 318 | 51.8 | > 10 | Cc1cccc(Nc2ncnc3sc4c(c23)CCN(C(=O)c2cc(C(C)C)c(O)cc2O)C4)c1 [Compound 8d, (2,4-dihydroxy-5-isopropylphenyl)(4-(m-tolylamino)-5,8-dihydropyrido[4',3':4,5]thieno[2,3-d]pyrimidin-7(6H)-yl)methanone] | 41.7 | – |
| 207 | 147 | 0.716 | CC(C)c1cc(C(=O)N2CCc3c(sc4ncnc(Nc5cccc(O)c5)c34)C2)c(O)cc1O [Compound 8j, (2,4-dihydroxy-5-isopropylphenyl)(4-((3-hydroxyphenyl)amino)-5,8-dihydropyrido[4',3':4,5]thieno[2,3-d]pyrimidin-7(6H)-yl)methanone] | 36.0 | – |
| 229 | 40.2 | > 10 | CC(C)c1cc(C(=O)N2CCc3c(sc4ncnc(Nc5cccc(F)c5)c34)C2)c(O)cc1O [Compound 8e, (2,4-dihydroxy-5-isopropylphenyl)(4-((3-fluorophenyl)amino)-5,8-dihydropyrido[4',3':4,5]thieno[2,3-d]pyrimidin-7(6H)-yl)methanone] | 38.9 | – |
| 196 | 37.1 | > 10 | CC(C)c1cc(C(=O)N2CCc3c(sc4ncnc(Nc5cccc(Cl)c5)c34)C2)c(O)cc1O [Compound 8c, (4-((3-chlorophenyl)amino)-5,8-dihydropyrido[4',3':4,5]thieno[2,3-d]pyrimidin-7(6H)-yl)(2,4-dihydroxy-5-isopropylphenyl)methanone] | 51.2 | – |
| 318 | 76.6 | > 10 | CC(C)c1cc(C(=O)N2CCc3c(sc4ncnc(Nc5ccc(Cl)cc5)c34)C2)c(O)cc1O [Compound 8f, (4-((4-chlorophenyl)amino)-5,8-dihydropyrido[4',3':4,5]thieno[2,3-d]pyrimidin-7(6H)-yl)(2,4-dihydroxy-5-isopropylphenyl)methanone] | 29.5 | – |
| 375 | 60.7 | > 10 | CCc1cccc(Nc2ncnc3sc4c(c23)CCN(C(=O)c2cc(C(C)C)c(O)cc2O)C4)c1 [Compound 8a, (2,4-dihydroxy-5-isopropylphenyl)(4-((3-ethylphenyl)amino)-5,8-dihydropyrido[4',3':4,5]thieno[2,3-d]pyrimidin-7(6H)-yl)methanone] | 26.8 | – |
